Results reported in ChEMBL document CHEMBL3232881, “New orally active amino- and hydroxy-functionalized 11-azaartemisinins and their derivatives with high order of antimalarial activity against multidrug-resistant Plasmodium yoelii in Swiss mice” (2014).

Key:
Format in all cases: functional
Plasmodium yoelii [1] = experiment: Antimalarial activity against chloroquine, mefloquine and halofantrine-resistant Plasmodium yoelii infected in Swiss mouse assessed as mouse survival at 24 mg/kg, po for 4 days measured on day 28 relative to control
Outline: (§1)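 P. yoelii nigeriensis (chloroquine-, mefloquine-, halofantrine-resistant) given ip as 1 × 10⁶ parasitized RBCs on day 0 to Swiss mice of either sex, five per dose. Compound in groundnut oil, 0.1 mL, given orally once daily days 0–3. Blood smears checked through day 28. Mice surviving beyond day 28 counted as protected, reported as % of five. β-Arteether as positive control.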

Plasmodium yoelii [2] = experiment: Antimalarial activity against chloroquine, mefloquine and halofantrine-resistant Plasmodium yoelii infected in Swiss mouse assessed as suppression of parasitemia at 24 mg/kg, po for 4 days by microscopic analysis relative to control
Outline: (§2)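 Swiss mice of either sex infected ip on day 0 with 1 × 10⁶ parasitized RBCs of multidrug-resistant P. yoelii nigeriensis, five per dose. Oral dosing in groundnut oil (0.1 mL) once daily days 0–3. Parasitemia read by microscopy on day 4. % suppression = [(C − T)/C] × 100 against untreated controls; 100% means no parasites in 50 oil-immersion fields.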

Plasmodium yoelii [3] = experiment: Antimalarial activity against chloroquine, mefloquine and halofantrine-resistant Plasmodium yoelii infected in Swiss mouse assessed as suppression of parasitemia at 12 mg/kg, po for 4 days by microscopic analysis relative to control; outline: as §2
Plasmodium yoelii [4] = experiment: Antimalarial activity against chloroquine, mefloquine and halofantrine-resistant Plasmodium yoelii infected in Swiss mouse assessed as mouse survival at 12 mg/kg, po for 4 days measured on day 28 relative to control; outline: as §1
Plasmodium yoelii [5] = experiment: Antimalarial activity against chloroquine, mefloquine and halofantrine-resistant Plasmodium yoelii infected in Swiss mouse assessed as suppression of parasitemia at 6 mg/kg, po for 4 days by microscopic analysis relative to control; outline: as §2
Plasmodium yoelii [6] = experiment: Ratio of compound to beta-arteether for antimalarial activity against chloroquine, mefloquine and halofantrine-resistant Plasmodium yoelii infected in Swiss mouse assessed as mouse survival
Plasmodium yoelii [7] = experiment: Antimalarial activity against chloroquine, mefloquine and halofantrine-resistant Plasmodium yoelii infected in Swiss mouse assessed as mouse survival at 6 mg/kg, po for 4 days measured on day 28 relative to control; outline: as §1
Plasmodium yoelii [8] = experiment: Antimalarial activity against chloroquine, mefloquine and halofantrine-resistant Plasmodium yoelii infected in Swiss mouse assessed as suppression of parasitemia at 48 mg/kg, po for 4 days by microscopic analysis relative to control; outline: as §2
Plasmodium yoelii [9] = experiment: Antimalarial activity against chloroquine, mefloquine and halofantrine-resistant Plasmodium yoelii infected in Swiss mouse assessed as mouse survival at 48 mg/kg, po for 4 days measured on day 28 relative to control; outline: as §1

SMILES | Activity (Plasmodium yoelii [1]) [%] | Activity (Plasmodium yoelii [2]) [%] | Activity (Plasmodium yoelii [3]) [%] | Activity (Plasmodium yoelii [4]) [%] | Activity (Plasmodium yoelii [5]) [%] | Ratio (Plasmodium yoelii [6]) | Activity (Plasmodium yoelii [7]) [%] | Activity (Plasmodium yoelii [8]) [%] | Activity (Plasmodium yoelii [9]) [%]
C[C@@H]1CC[C@H]2[C@@H](C)C(=O)N(N)[C@@H]3O[C@@]4(C)CC[C@@H]1[C@@]23OO4 | 40 | 100 |  |  |  |  |  |  | 
C[C@@H]1CC[C@H]2[C@@H](C)C(=O)N(O)[C@@H]3O[C@@]4(C)CC[C@@H]1[C@@]23OO4 | 0 | 54 |  |  |  |  |  |  | 
C[C@@H]1CC[C@H]2[C@@H](C)C(=O)N(NC(=O)c3ccccc3)[C@@H]3O[C@@]4(C)CC[C@@H]1[C@@]23OO4 | 100 | 100 | 62 | 0 |  |  |  |  | 
C[C@@H]1CC[C@H]2[C@@H](C)C(=O)N(NC(=O)c3ccc(Br)cc3)[C@@H]3O[C@@]4(C)CC[C@@H]1[C@@]23OO4 | 100 | 100 | 100 | 0 |  |  |  |  | 
C[C@@H]1CC[C@H]2[C@@H](C)C(=O)N(NC(=O)c3ccc(C(F)(F)F)cc3)[C@@H]3O[C@@]4(C)CC[C@@H]1[C@@]23OO4 | 100 | 100 | 100 | 20 |  |  |  |  | 
C[C@@H]1CC[C@H]2[C@@H](C)C(=O)N(NC(=O)C34CC5CC(CC(C5)C3)C4)[C@@H]3O[C@@]4(C)CC[C@@H]1[C@@]23OO4 | 60 | 100 |  |  |  |  |  |  | 
C[C@@H]1CC[C@H]2[C@@H](C)C(=O)N(NC(=O)C3c4ccccc4-c4ccccc43)[C@@H]3O[C@@]4(C)CC[C@@H]1[C@@]23OO4 | 60 | 100 |  |  |  |  |  |  | 
C[C@@H]1CC[C@H]2[C@@H](C)C(=O)N(NC(=O)c3ccc(-c4ccccc4)cc3)[C@@H]3O[C@@]4(C)CC[C@@H]1[C@@]23OO4 | 100 | 100 | 100 | 100 | 94 | 4 | 0 |  | 
C[C@@H]1CC[C@H]2[C@@H](C)C(=O)N(NC(=O)CC34CC5CC(CC(C5)C3)C4)[C@@H]3O[C@@]4(C)CC[C@@H]1[C@@]23OO4 | 60 | 100 |  |  |  |  |  |  | 
C[C@@H]1CC[C@H]2[C@@H](C)C(=O)N(/N=C/c3ccccc3)[C@@H]3O[C@@]4(C)CC[C@@H]1[C@@]23OO4 | 40 | 100 |  |  |  |  |  |  | 
Cc1ccc(/C=N/N2C(=O)[C@H](C)[C@@H]3CC[C@@H](C)[C@@H]4CC[C@@]5(C)OO[C@]43[C@H]2O5)cc1 | 100 | 100 | 100 | 100 | 66 | 4 | 0 |  | 
C[C@@H]1CC[C@H]2[C@@H](C)C(=O)N(/N=C/c3ccc(Cl)cc3)[C@@H]3O[C@@]4(C)CC[C@@H]1[C@@]23OO4 | 20 | 100 |  |  |  |  |  |  | 
C[C@@H]1CC[C@H]2[C@@H](C)C(=O)N(/N=C/c3ccc(F)cc3)[C@@H]3O[C@@]4(C)CC[C@@H]1[C@@]23OO4 | 40 | 100 |  |  |  |  |  |  | 
C[C@@H]1CC[C@H]2[C@@H](C)C(=O)N(/N=C/c3ccc(C(F)(F)F)cc3)[C@@H]3O[C@@]4(C)CC[C@@H]1[C@@]23OO4 | 100 | 100 | 100 | 100 | 99 | 4 | 0 |  | 
C[C@@H]1CC[C@H]2[C@@H](C)C(=O)N(/N=C/c3ccc(-c4ccccc4)cc3)[C@@H]3O[C@@]4(C)CC[C@@H]1[C@@]23OO4 | 100 | 100 | 100 | 100 | 100 | 4 | 80 |  | 
C[C@@H]1CC[C@H]2[C@@H](C)C(=O)N(/N=C/c3ccc4c(c3)Cc3ccccc3-4)[C@@H]3O[C@@]4(C)CC[C@@H]1[C@@]23OO4 | 100 | 100 | 100 | 100 | 66 | 4 | 0 |  | 
C[C@@H]1CC[C@H]2[C@@H](C)C(=O)N(NCc3ccccc3)[C@@H]3O[C@@]4(C)CC[C@@H]1[C@@]23OO4 | 100 | 100 | 100 | 0 |  |  |  |  | 
Cc1ccc(CNN2C(=O)[C@H](C)[C@@H]3CC[C@@H](C)[C@@H]4CC[C@@]5(C)OO[C@]43[C@H]2O5)cc1 | 60 | 100 | 74 | 0 |  |  |  |  | 
C[C@@H]1CC[C@H]2[C@@H](C)C(=O)N(NCc3ccc(Cl)cc3)[C@@H]3O[C@@]4(C)CC[C@@H]1[C@@]23OO4 | 100 | 100 | 100 | 80 |  |  |  |  | 
C[C@@H]1CC[C@H]2[C@@H](C)C(=O)N(NCc3ccc(F)cc3)[C@@H]3O[C@@]4(C)CC[C@@H]1[C@@]23OO4 | 100 | 100 | 100 | 20 |  |  |  |  | 
C[C@@H]1CC[C@H]2[C@@H](C)C(=O)N(NCc3ccc(C(F)(F)F)cc3)[C@@H]3O[C@@]4(C)CC[C@@H]1[C@@]23OO4 | 100 | 100 | 100 | 20 |  |  |  |  | 
C[C@@H]1CC[C@H]2[C@@H](C)C(=O)N(NCc3ccc(-c4ccccc4)cc3)[C@@H]3O[C@@]4(C)CC[C@@H]1[C@@]23OO4 | 100 | 100 | 100 | 100 | 100 | 4 | 20 |  | 
C[C@@H]1CC[C@H]2[C@@H](C)C(=O)N(NCc3ccc4c(c3)Cc3ccccc3-4)[C@@H]3O[C@@]4(C)CC[C@@H]1[C@@]23OO4 | 100 | 100 | 100 | 40 |  |  |  |  | 
C[C@@H]1CC[C@H]2[C@@H](C)C(=O)N(OCc3ccccc3)[C@@H]3O[C@@]4(C)CC[C@@H]1[C@@]23OO4 | 100 | 100 | 100 | 80 |  |  |  |  | 
C[C@@H]1CC[C@H]2[C@@H](C)C(=O)N(OCc3ccccc3F)[C@@H]3O[C@@]4(C)CC[C@@H]1[C@@]23OO4 | 100 | 100 | 89 | 0 |  |  |  |  | 
C[C@@H]1CC[C@H]2[C@@H](C)C(=O)N(OCc3ccc(-c4ccccc4)cc3)[C@@H]3O[C@@]4(C)CC[C@@H]1[C@@]23OO4 | 100 | 100 | 100 | 60 |  |  |  |  | 
CCO[C@H]1O[C@@H]2O[C@@]3(C)CC[C@H]4[C@H](C)CC[C@@H]([C@H]1C)[C@@]24OO3 [ARTEMOTIL] | 20 | 100 |  |  |  |  |  | 100 | 100
